Measured values taken from ChEMBL document CHEMBL1154534, “Ultrasound promoted synthesis of 2-imidazolines in water: a greener approach toward monoamine oxidase inhibitors” (Bioorg Med Chem Lett, 2009).

What was measured:
[1] = target: T1, Amine oxidase [flavin-containing] A (Rattus norvegicus, UniProt P21396); assay: Binding affinity to MAOA imidazoline binding site in rat brain mitochondrial homogenate assessed as 4-hydroxyquinoline production by spectrophotometry; assay type: tissue-based
T1 sequence (P21396 whole entry): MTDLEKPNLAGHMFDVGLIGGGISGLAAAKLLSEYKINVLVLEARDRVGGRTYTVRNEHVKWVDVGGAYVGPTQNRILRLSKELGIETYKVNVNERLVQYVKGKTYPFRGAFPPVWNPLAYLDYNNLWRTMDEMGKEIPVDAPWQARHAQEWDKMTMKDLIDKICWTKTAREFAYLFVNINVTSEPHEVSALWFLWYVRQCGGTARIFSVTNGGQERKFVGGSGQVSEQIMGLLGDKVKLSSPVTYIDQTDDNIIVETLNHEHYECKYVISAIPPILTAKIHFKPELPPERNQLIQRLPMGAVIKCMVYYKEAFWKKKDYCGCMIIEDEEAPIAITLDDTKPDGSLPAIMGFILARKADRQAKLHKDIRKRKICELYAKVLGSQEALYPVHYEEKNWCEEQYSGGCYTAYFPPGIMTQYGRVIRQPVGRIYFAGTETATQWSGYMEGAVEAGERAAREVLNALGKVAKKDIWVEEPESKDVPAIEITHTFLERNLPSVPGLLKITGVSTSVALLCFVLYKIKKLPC
Outline: (§1)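 Rat brain mitochondrial homogenates, with protein measured by Bradford. Fractions were preincubated for 5 min at 37 °C with 250 nM selegiline (MAO-A assay) or 250 nM clorgyline (MAO-B assay). Compounds were added in DMSO, followed 5 min later by kynuramine at its KM for each isoform. Incubation ran 30 min at 37 °C and was stopped with trichloroacetic acid, then centrifuged. 4-Hydroxyquinoline was read at 314 nm, or by fluorescence (ex 315/em 380 nm) if compounds interfered.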

[2] = target: T2, Amine oxidase [flavin-containing] B (Rattus norvegicus, UniProt P19643); assay: Binding affinity to MAOB imidazoline binding site in rat brain mitochondrial homogenate assessed as 4-hydroxyquinoline production by spectrophotometry; assay type: tissue-based; outline: as §1
T2 sequence (P19643 whole entry): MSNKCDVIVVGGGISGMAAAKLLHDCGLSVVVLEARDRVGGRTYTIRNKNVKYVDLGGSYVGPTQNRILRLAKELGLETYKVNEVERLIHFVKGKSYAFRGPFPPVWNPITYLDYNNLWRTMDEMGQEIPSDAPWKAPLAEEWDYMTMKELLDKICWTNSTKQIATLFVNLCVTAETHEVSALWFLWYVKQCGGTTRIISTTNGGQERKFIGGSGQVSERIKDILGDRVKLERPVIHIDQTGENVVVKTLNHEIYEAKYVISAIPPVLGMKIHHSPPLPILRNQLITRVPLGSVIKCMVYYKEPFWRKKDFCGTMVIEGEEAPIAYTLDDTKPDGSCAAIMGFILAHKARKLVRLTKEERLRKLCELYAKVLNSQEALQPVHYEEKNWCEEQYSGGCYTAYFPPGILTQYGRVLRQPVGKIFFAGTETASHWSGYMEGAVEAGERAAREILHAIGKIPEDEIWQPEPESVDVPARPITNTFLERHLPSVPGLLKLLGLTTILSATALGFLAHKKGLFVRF

Rattus norvegicus [3] = species: Rattus norvegicus; assay: Selectivity index, ratio of Ki rat for MAOA to Ki for rat MAOB
Rattus norvegicus [4] = species: Rattus norvegicus; assay: Selectivity index, ratio of Ki rat for MAOB to Ki for rat MAOA

O=[N+]([O-])c1ccc(C2=NCCN2)cc1
Ki [1]: 181 µM | Ki [2]: > 1000 µM | Ratio Ki (Rattus norvegicus [3]): < 0.181

Clc1ccccc1C1=NCCN1
Ki [1]: > 1000 µM | Ki [2]: 24.6 µM | Ratio Ki (Rattus norvegicus [3]): > 40.7

O=C(Oc1ccc(C2=NCCN2)cc1)c1ccccc1
Ki [1]: 12.8 µM | Ki [2]: 1.38 µM | Ratio Ki (Rattus norvegicus [3]): 9.27

c1ccc2oc(C3=NCCN3)cc2c1
IC50 [1]: 65 µM | Ki [1]: 24.9 µM | IC50 [2]: 9.1 µM | Ki [2]: 3.63 µM

COc1cc(C2=NCCN2)cc(OC)c1OC
Ki [1]: 114 µM | Ki [2]: 1000 µM | Ratio Ki (Rattus norvegicus [3]): 0.114

Clc1ccc(C2=NCCN2)c(Cl)c1
Ki [1]: 28.8 µM | Ki [2]: 3.98 µM | Ratio Ki (Rattus norvegicus [3]): 10.5

c1coc(C2=NCCN2)c1
Ki [1]: > 1000 µM | Ki [2]: > 1000 µM

COc1ccc(C2=NCCN2)cc1
Ki [1]: 15.8 µM | Ki [2]: 32.7 µM | Ratio Ki (Rattus norvegicus [3]): 0.48

COc1ccc(C2=NCCN2)cc1OC
Ki [1]: 13.6 µM | Ki [2]: 1000 µM | Ratio Ki (Rattus norvegicus [3]): 0.013 | Ratio Ki (Rattus norvegicus [4]): 73

c1ccc2nc(C3=NCCN3)ccc2c1
IC50 [1]: 12.7 µM | Ki [1]: 4.86 µM | IC50 [2]: 13.3 µM | Ki [2]: 5.32 µM | Ratio Ki (Rattus norvegicus [3]): 0.91

c1ccc(C2=NCCN2)cc1
Ki [1]: 28.8 µM | Ki [2]: 21.3 µM | Ratio Ki (Rattus norvegicus [3]): 1.35

O=[N+]([O-])c1cccc(C2=NCCN2)c1
Ki [1]: > 1000 µM | Ki [2]: 19.3 µM | Ratio Ki (Rattus norvegicus [3]): > 51.9

Cc1ccc(C2=NCCN2)cc1
Ki [1]: 102 µM | Ki [2]: 13.1 µM | Ratio Ki (Rattus norvegicus [3]): 7.79

Clc1ccc(C2=NCCN2)cc1
Ki [1]: 166 µM | Ki [2]: 5.35 µM | Ratio Ki (Rattus norvegicus [3]): 31.1

c1ccc2cc(C3=NCCN3)ccc2c1 [BENAZOLINE]
Ki [1]: 13.9 µM | Ki [2]: 1.49 µM | Ratio Ki (Rattus norvegicus [3]): 9.32

c1ccc(C2=NCCN2)nc1
Ki [1]: > 1000 µM | Ki [2]: 25.3 µM | Ratio Ki (Rattus norvegicus [3]): > 39.5
